Experimental data published in ChEMBL document CHEMBL5338743, “Identification of a Selective SCoR2 Inhibitor That Protects Against Acute Kidney Injury” (J Med Chem, 2023).
The source made the active and inactive calls. The calls are words filed in the database; no cut-off is given here.

Assays:
[1] = target: T1, Aldo-keto reductase family 1 member A1 (Homo sapiens) (UniProt P14550); experiment: Binding affinity to C-terminal 6His-tagged human recombinant SCoR2 AKR1A1 expressed in Escherichia coli BL21-CodonPlus competent cells assessed as melting temperature at +/- 250 uM incubated for 45 mins by SYPRO orange dye based DSF analysis (reference value: 48.3 degreeC)
T1 sequence (whole entry): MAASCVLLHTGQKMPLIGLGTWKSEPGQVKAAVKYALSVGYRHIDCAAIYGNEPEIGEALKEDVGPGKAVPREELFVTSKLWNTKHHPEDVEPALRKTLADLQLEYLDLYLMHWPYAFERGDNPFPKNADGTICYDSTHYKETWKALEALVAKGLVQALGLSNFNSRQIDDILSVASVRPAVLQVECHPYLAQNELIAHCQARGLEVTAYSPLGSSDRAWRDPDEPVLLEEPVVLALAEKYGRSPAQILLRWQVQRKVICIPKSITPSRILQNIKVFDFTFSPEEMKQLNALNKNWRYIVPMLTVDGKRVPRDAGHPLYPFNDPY
Procedure, shortened: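 5 μM protein with or without 250 μM NADPH or NADP⁺ and 250 μM inhibitor; cofactor preincubated 15 min, then inhibitor 30 min at room temperature. 10X SYPRO Orange added; temperature ramped 25–70°C in 0.3°C steps. DMSO-matched controls (1%); duplicates.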

[2] = Drug uptake in mouse serum at 120 mg/kg body weight, ip measured at 24 hrs post injection by HPLC/mass spectrometry analysis; type: ADME, organism-based; details: in vivo
Procedure, shortened: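 Serum collected 24 h after i.p. injection; compound level measured by HPLC/mass spectrometry.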

[3] = In vivo inhibition of SCoR2 in C57BL/6J mouse assessed as reduction in SNO-CoA metabolic activity in kidneys at 120 mg/kg body weight, ip administered as single dose into abdomen measured after 18 hrs relative to control; type: functional
Procedure, shortened: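 Single i.p. injection into the mouse abdomen, DMSO vehicle; organs collected 18 h later. Tissues homogenized in 50 mM phosphate pH 7.0, 150 mM NaCl, EDTA/DTPA, then clarified; lysate started reactions with 200 μM SNO-CoA and 100 μM NADPH, 2 min, NADPH loss monitored, in triplicate. Compared with vehicle and SCoR2−/− kidneys.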

Homo sapiens = species on record: Homo sapiens; experiment: Selectivity index, ratio of IC50 for inhibition of human recombinant AKR1B1 expressed in Escherichia coli BL21-CodonPlus competent cells to IC50 for inhibition of human recombinant SCoR2 expressed in Escherichia coli BL21-CodonPlus competent cells
Procedure, shortened: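 Purified enzyme at 200 nM (SCoR2 with 100 μM SNO-CoA; AKR1B1 with 100 μM methylglyoxylate) in 50 mM phosphate pH 7.0 with serial inhibitor dilutions; started with 100 μM NADPH, 2 min. Rate from 340 nm decrease, normalized to 20 nM protein activity; IC50 fitted, n=3. Selectivity taken as AKR1B1/SCoR2 IC50 ratio.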

Kidney = experiment: Effect on SCoR2 protein expression in kidney of ischemia/reperfusion induced acute kidney injury mouse model at 120 mg/kg, ip pretreated for 18 hrs followed by kidney injury surgery and measured after 24 hrs by Western blot analysis; type: functional, organism-based; details: time 42.0 hrs
Procedure, shortened: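 Mice given 120 mg/kg i.p. 18 h before I/R surgery; kidneys collected 24 h post-surgery. SCoR2 protein measured by western blot (4–20% gels, overnight primary antibody at 4°C, HRP secondary, ECL) and quantified; n=6, DMSO controls.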

Mus musculus [4] = experiment: Protection against ischemia/reperfusion induced acute kidney injury in mouse assessed as increase in SNO-PKM2 level in kidney at 120 mg/kg, ip pretreated for 18 hrs followed by kidney injury surgery and measured after 24 hrs by Western blot analysis; type: functional, organism-based; details: time 42.0 hrs
Procedure, shortened: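 Kidneys from sham or I/R mice (120 mg/kg i.p. or DMSO) homogenized in HEN buffer with MMTS, then SDS/MMTS blocking at 50°C for 20 min and acetone-precipitated. 2 mg lysate captured on thiopropyl-Sepharose with 50 mM ascorbate, 4 h in the dark; no-ascorbate controls. PKM2 detected by western blot and normalized to input PKM2, n=3.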

Mus musculus [5] = experiment: Protection against ischemia/reperfusion induced acute kidney injury in mouse assessed as reduction in PKM2 activity in kidney at 120 mg/kg, ip pretreated for 18 hrs followed by kidney injury surgery and measured after 24 hrs by colorimetric pyruvate kinase activity assay; details: time 42.0 hrs

With `O=C1NC(=O)C2(N1)c1ccccc1-c1ccc(C3CC3)cc12` (configuration not stated) the Tm [1] was 46.6 °C, the Drug uptake [2] was “Active” and the inhibition in vivo at 120 mg/kg [3] was 80%. For the same compound, the Ratio IC50 (Homo sapiens) was 9.7, the Activity (Kidney) was “inactive” and the Activity (Mus musculus [4]) was “Active”. The Activity (Mus musculus [5]) was “Active”.
